Test [1] deals with HeLa. As to the kind of experiment: Antitumor activity against human HeLa cells after 72 hrs by MTT assay. The class given is functional, cell-based. The method, boiled down:
(§1)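 Cells from ATCC grown as monolayers in DMEM with 10% FBS, 2 mM L-glutamine, penicillin/streptomycin, 5% CO2, 37 °C. Seeded on day 0 at 1 × 10^4/mL (2 × 10^4/mL for MCF-7). Five 10-fold dilutions (10^-8 to 10^-4 mol/L) added, then 72 h exposure. MTT read at 570 nm; percent growth vs time-zero and untreated controls. IC50 by linear regression; quadruplicates, three experiments.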
On the technique in general: Tetrazolium dyes change colour on reduction, which living cells bring about.

Test [2] has as its system MIA PaCa-2. As to the kind of experiment: Antitumor activity against human MiaPaCa2 cells after 72 hrs by MTT assay. It is filed as functional, cell-based. The conditions noted are these: MIA PaCa-2, 72 h. The gist of the method:
as §1

For test [3], the system named is SW-620. Briefly: Antitumor activity against human SW620 cells after 72 hrs by MTT assay. It is filed as functional, cell-based. The conditions noted are these: SW-620, 72 h. The gist of the method: as §1
Test [4] relates to MCF7. Briefly: Antitumor activity against human MCF7 cells after 72 hrs by MTT assay. It is filed as functional, cell-based. Conditions: MCF7, 72 h. The method, boiled down:
as §1

Test [5] can be described thus: Antiproliferative activity against human […] fibroblast after 72 hrs by MTT assay. It is filed as functional. The gist of the method: as §1
Test [6] concerns NCI-H460. As to the kind of experiment: Antitumor activity against human H460 cells after 72 hrs by MTT assay. It is filed as functional, cell-based. The conditions noted are these: NCI-H460, 72 h. The method, boiled down:
as §1

In test [7] the test system is HeLa. As to the kind of experiment: Cell cycle arrest in human HeLa cells assessed as accumulation at S phase after 48 hrs at 5 uM. It is filed as functional. The gist of the method: (§2)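 Cells seeded at 2 × 10^5 per well and incubated overnight before compound at 5 × 10^-6 M. After 24, 48 or 72 h, attached and floating cells were pooled, PBS-washed and fixed in 70% ethanol. RNase A (0.1 µg/µl, 37 °C, 15 min), then propidium iodide 1 µg/mL; flow cytometry of 20 000 events. Results given as percent of cells per phase; significance at p < 0.05.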

Test [8] concerns HeLa. Briefly: Cell cycle arrest in human HeLa cells assessed as accumulation at G2/M phase after 48 hrs at 5 uM. The class given is functional. The gist of the method: as §2
Test [9] relates to HeLa. As to the kind of experiment: Cell cycle arrest in human HeLa cells assessed as accumulation at Sub G1 phase after 72 hrs at 5 uM. The class given is functional. The method, boiled down: as §2
The subject of test [10] is HeLa. Briefly: Cell cycle arrest in human HeLa cells assessed as accumulation at G0/G1 phase after 72 hrs at 5 uM. The class given is functional. The gist of the method: as §2
For test [11], the system named is DNA. Briefly: Binding affinity to calf thymus DNA by thermal melting temperature assay. The conditions noted are these: Bos taurus. The class given is nucleic-acid assay. The gist of the method: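 ct-DNA (as phosphate concentration) in sodium cacodylate buffer pH 7.0, I = 0.05 mol dm-3. Compound/polynucleotide ratio r = 0.3. Absorbance at 260 nm followed against temperature, ligand absorbance subtracted. Tm taken as transition midpoint by first derivative or tangent method. ΔTm = Tm(complex) − Tm(free DNA), averaged over at least two runs, error ±0.5 °C.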

Test [12] has as its system HEp-2. Briefly: Antitumor activity against human Hep2 cells after 72 hrs by MTT assay. The class given is functional, cell-based. Conditions: HEp-2, 72 h. The gist of the method:
as §1

The subject of test [13] is HeLa. Briefly: Cell cycle arrest in human HeLa cells assessed as accumulation at Sub G1 phase after 24 hrs at 5 uM. The class given is functional. The gist of the method:
as §2

For test [14], the system named is HeLa. Briefly: Cell cycle arrest in human HeLa cells assessed as accumulation at G0/G1 phase after 24 hrs at 5 uM. The class given is functional. The method, boiled down: as §2
Test [15] deals with HeLa. As to the kind of experiment: Cell cycle arrest in human HeLa cells assessed as accumulation at S phase after 24 hrs at 5 uM. The class given is functional. The method, boiled down:
as §2

Test [16] concerns HeLa. Briefly: Cell cycle arrest in human HeLa cells assessed as accumulation at G2/M phase after 24 hrs at 5 uM. The class given is functional. The gist of the method: as §2
Test [17] relates to HeLa. Briefly: Cell cycle arrest in human HeLa cells assessed as accumulation at Sub G1 phase after 48 hrs at 5 uM. It is filed as functional. The method, boiled down: as §2
Test [18] has as its system HeLa. Briefly: Cell cycle arrest in human HeLa cells assessed as accumulation at G0/G1 phase after 48 hrs at 5 uM. The class given is functional. The method, boiled down: as §2
Test [19] concerns HeLa. Briefly: Cell cycle arrest in human HeLa cells assessed as accumulation at S phase after 72 hrs at 5 uM. The class given is functional. The method, boiled down:
as §2

Test [20] concerns HeLa. Briefly: Cell cycle arrest in human HeLa cells assessed as accumulation at G2/M phase after 72 hrs at 5 uM. It is filed as functional. The gist of the method: as §2
For test [21], the system named is SW-620. Briefly: Cell cycle arrest in human SW620 cells assessed as accumulation at Sub G1 phase after 24 hrs at 5 uM. The class given is functional. The gist of the method:
as §2

For test [22], the system named is SW-620. Briefly: Cell cycle arrest in human SW620 cells assessed as accumulation at G1/G0 phase after 24 hrs at 5 uM. The class given is functional. The gist of the method: as §2
The subject of test [23] is SW-620. Briefly: Cell cycle arrest in human SW620 cells assessed as accumulation at S phase after 24 hrs at 5 uM. The class given is functional. The method, boiled down: as §2
Test [24] has as its system SW-620. As to the kind of experiment: Cell cycle arrest in human SW620 cells assessed as accumulation at G2/M phase after 24 hrs at 5 uM. It is filed as functional. The gist of the method: as §2
Test [25] concerns SW-620. As to the kind of experiment: Cell cycle arrest in human SW620 cells assessed as accumulation at Sub G1 phase after 48 hrs at 5 uM. The class given is functional. The gist of the method:
as §2

For test [26], the system named is SW-620. As to the kind of experiment: Cell cycle arrest in human SW620 cells assessed as accumulation at G1/G0 phase after 48 hrs at 5 uM. The class given is functional. The gist of the method: as §2
In test [27] the test system is SW-620. Briefly: Cell cycle arrest in human SW620 cells assessed as accumulation at S phase after 48 hrs at 5 uM. It is filed as functional. The method, boiled down:
as §2

For test [28], the system named is SW-620. Briefly: Cell cycle arrest in human SW620 cells assessed as accumulation at G2/M phase after 48 hrs at 5 uM. The class given is functional. The method, boiled down: as §2
In test [29] the test system is SW-620. Briefly: Cell cycle arrest in human SW620 cells assessed as accumulation at Sub G1 phase after 72 hrs at 5 uM. The class given is functional. The gist of the method: as §2
Test [30] deals with SW-620. As to the kind of experiment: Cell cycle arrest in human SW620 cells assessed as accumulation at G1/G0 phase after 72 hrs at 5 uM. The class given is functional. The gist of the method:
as §2

Test [31] relates to SW-620. Briefly: Cell cycle arrest in human SW620 cells assessed as accumulation at S phase after 72 hrs at 5 uM. The class given is functional. The gist of the method: as §2
In test [32] the test system is SW-620. Briefly: Cell cycle arrest in human SW620 cells assessed as accumulation at G2/M phase after 72 hrs at 5 uM. The class given is functional. The gist of the method: as §2
The species named for test [33] is Homo sapiens. As to the kind of experiment: Inhibition of Topoisomerase 2-mediated pRYG DNA relaxation activity. The gist of the method: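 Supercoiled pRYG plasmid with 8 units purified topo II in assay buffer. Test compound or etoposide added as 2 µL of a 1 mM stock per 20 µL reaction. Incubation 37 °C for 30 min; stopped with SDS, then proteinase K (50 µg/mL, 37 °C, 15 min). Gel electrophoresis, post-stained with ethidium bromide 0.5 µg/mL, UV imaging of supercoiled-to-relaxed conversion.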

Calls of active or inactive are those of the source. No cut-off for these calls is given here.

For `N#Cc1ccc2nc3ccc4ccccc4n3c2c1`, the IC50 in [1] amounted to 0.05 µM; in test [2] it was 15 µM; in [3] it was 8 µM; in test [4] it was 18 µM; in test [5], 14 µM; in test [6] it was 13 µM.
Consider `N#Cc1ccc2c(c1)nc1ccc3ccccc3n12`, for which the IC50 is 4 µM in [1]; 7 µM in [2]; 2 µM in [3]; 21 µM in test [4]; 5 µM in test [5]; 7 µM in test [6].
In the case of `Cl.c1ccc2c(c1)ccc1nc3ccc(C4=NCCN4)cc3n12`, the Activity in test [7] is given as 36%; in test [8] it was 32%; in [9], 3%; in test [10] it was 28%; in test [13] it was 2%; in [14], 32%. The Activity in test [15] stood at 42%; in test [16], 26%; in test [17], 2%; in test [18] it was 34%; in [19], 32%; in [20], 40%. Besides, the Activity in test [21] was found to be 3%; in [22], 12%; in test [23], 39%; in [24], 49%; in test [25], 12%; in test [26] it was 25%. In addition, the Activity in test [27] came to 26%; in test [28] it was 49%; in test [29], 13%; in test [30], 30%; in test [31], 17%; in test [32], 54%. In test [11], the ΔTm is 4.9 °C. Further, the IC50 in [12] was 2 µM; in test [1], 2 µM; in test [2], 1 µM; in test [3], 0.4 µM; in test [4], 2 µM; in [5] it was 2 µM. Further, the result in [33] was Active.
Take `Cl.N=C(NN1CCOCC1)c1ccc2nc3ccc4ccccc4n3c2c1`: the Activity stood at 37% in test [7]; 27% in test [8]; 2% in [9]; 25% in [10]; 3% in [13]; 36% in [14]. The Activity in [15] is listed as 30%; in test [16] it was 34%; in [17] it was 2%; in [18], 36%; in test [19] it was 39%; in [20] it was 35%. In addition, the ΔTm in [11] came out at 3.2 °C. Besides, the 50% inhibitory concentration (IC50) worked out at 2 µM in test [12]; 3 µM in test [1]; 2 µM in test [2]; 2 µM in [3]; 4 µM in test [4]; 4 µM in test [5].
On to `N#Cc1ccc(/C=C/c2nc3ccccc3[nH]2)cc1`, for which the IC50 worked out at 19 µM in test [1]; 36 µM in [2]; 23 µM in test [3]; 14 µM in test [4]; 20 µM in test [6].
Regarding `N#Cc1ccc2nc(/C=C/c3ccccc3)[nH]c2c1`, the IC50 in test [1] was determined as 2 µM; in [2] it was 4 µM; in [3] it was 2.5 µM; in [4], 4 µM; in test [5] it was 14 µM; in test [6] it was 3 µM.
For the molecule `CC(C)NC(=N)c1ccc2nc3ccc4ccccc4n3c2c1`, the ΔTm in [11] came to 3.7 °C. In addition, the half-maximal inhibitory concentration (IC50) in test [12] was 4 µM; in [1], 4 µM; in test [2], 3 µM; in test [3], 3 µM; in [4] it was 4 µM; in test [5], 10 µM.
For the molecule `C(=C/c1nc2ccc(C3=NCCN3)cc2[nH]1)/c1ccccc1.Cl`, the ΔTm in [11] was found to be 1 °C. Besides, the IC50 in [12] was found to be 27 µM; in test [1], 35 µM; in [2] it was 25 µM; in test [3] it was 45 µM; in [4], 17 µM; in [5], 99 µM. Further, the Activity in test [21] is on record as 0.5%; in test [22], 36%; in [23], 45%; in test [24], 19%; in [25], 1%; in test [26] it was 46%. Moreover, the Activity in test [27] was determined as 39%; in test [28] it was 15%; in [29], 0.8%; in test [30], 49%; in [31] it was 30%; in test [32] it was 21%. Moreover, the outcome in test [33] was Active.

The IC50 is the concentration needed to halve the response being measured. Low values mean inhibition by little substance, high ones a need for much substance. A word on the ΔTm: it is the change in melting temperature against a reference sample.
